The subject of experiment [1] is Acinetobacter baumannii. As to the kind of experiment: Antibacterial activity against Acinetobacter baumannii ATCC 19606 after 18 to 20 hrs by broth microdilution method. It is filed as functional. Particulars: ATCC 19606 = CIP 70.34 = JCM 6841. Background: In broth dilution the organism is exposed to a series of concentrations in liquid medium.
Experiment [2] relates to Escherichia coli. As to the kind of experiment: Antibacterial activity against Escherichia coli ATCC 25922 after 18 to 20 hrs by broth microdilution method. Format: functional. In a few lines: (§1)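 Broth microdilution in tryptic soy broth: 2-fold dilutions mixed 1:1 with ~1.5 × 10^5 CFU/mL inoculum, final 0.5–32 μg/mL; 37 °C, 18–20 h. MIC taken as lowest concentration giving no visible growth. At least three independent experiments, one replicate each.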

Experiment [3] has as its system Klebsiella pneumoniae. Nature of the experiment: Antibacterial activity against Klebsiella pneumoniae ATCC 13883 after 18 to 20 hrs by broth microdilution method. Format: functional.
Experiment [4] has as its system Pseudomonas aeruginosa. As to the kind of experiment: Antibacterial activity against Pseudomonas aeruginosa ATCC 27853 after 18 to 20 hrs by broth microdilution method. It is filed as functional. In outline: as §1
Experiment [5] deals with Enterococcus faecium. As to the kind of experiment: Antibacterial activity against Enterococcus faecium ATCC 19434 after 18 to 20 hrs by broth microdilution method. It is filed as functional. In outline: as §1
Experiment [6] has as its system Staphylococcus aureus. Nature of the experiment: Antibacterial activity against Staphylococcus aureus ATCC 29213 after 18 to 20 hrs by broth microdilution method. Format: functional. In outline: as §1
In experiment [7] the test system is Staphylococcus aureus. As to the kind of experiment: Antibacterial activity against methicillin-resistant Staphylococcus aureus ATCC 43300 after 18 to 20 hrs by broth microdilution method. Format: functional. In a few lines:
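Broth microdilution in tryptic soy broth: 2-fold dilutions mixed 1:1 with ~1.5 × 10^5 CFU/mL bacterial suspension in TSB, final 0.5–32 μg/mL, 37 °C for 18–20 h. MIC = lowest concentration with no visible growth. At least three independent experiments, one replicate each.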

For experiment [8], the system named is Acinetobacter baumannii. As to the kind of experiment: Potentiation of rifampicin-mediated antibacterial activity against Acinetobacter baumannii ATCC 19606 assessed as rifampicin MIC at 2 ug/ml by checkerboard method (reference value: 16 ug/ml). It is filed as functional. Particulars: ATCC 19606 = CIP 70.34 = JCM 6841.
In experiment [9] the test system is Acinetobacter baumannii. Nature of the experiment: Potentiation of rifampicin-mediated antibacterial activity against Acinetobacter baumannii ATCC 19606 assessed as decrease in rifampicin MIC at 4 ug/ml by checkerboard method relative to control. Format: functional, ATCC 19606 = CIP 70.34 = JCM 6841.
Experiment [10] deals with Klebsiella pneumoniae. As to the kind of experiment: Potentiation of rifampicin-mediated antibacterial activity against Klebsiella pneumoniae ATCC 13883 assessed as rifampicin MIC at 2 ug/ml by checkerboard method (reference value: 16 ug/ml). It is filed as functional.
Experiment [11] relates to Klebsiella pneumoniae. Nature of the experiment: Potentiation of rifampicin-mediated antibacterial activity against Klebsiella pneumoniae ATCC 13883 assessed as decrease in rifampicin MIC at 2 ug/ml by checkerboard method relative to control. Format: functional.
The test system of experiment [12] is Acinetobacter baumannii. As to the kind of experiment: Bactericidal activity against Acinetobacter baumannii ATCC 19606. Conditions: ATCC 19606 = CIP 70.34 = JCM 6841, read-out: MBC99.9. Format: functional. In outline: (§2)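 MBC from MIC plates at end point: 50 μL from each well with no visible growth plated on tryptic soy agar and counted. MBC taken as lowest concentration giving ≥99.9% fall in viable count relative to initial inoculum. Three independent experiments, one replicate each.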

Experiment [13] has as its system Escherichia coli. As to the kind of experiment: Bactericidal activity against Escherichia coli ATCC 25922. Format: functional. Particulars: read-out: MBC99.9. In a few lines:
as §2

Experiment [14] deals with Klebsiella pneumoniae. Nature of the experiment: Bactericidal activity against Klebsiella pneumoniae ATCC 13883. Particulars: read-out: MBC99.9. Format: functional. In a few lines:
as §2

Experiment [15] concerns Pseudomonas aeruginosa. As to the kind of experiment: Bactericidal activity against Pseudomonas aeruginosa ATCC 27853. Format: functional. Conditions: read-out: MBC99.9. In outline:
as §2

The subject of experiment [16] is Enterococcus faecium. Nature of the experiment: Bactericidal activity against Enterococcus faecium ATCC 19434. It is filed as functional. Particulars: read-out: MBC99.9. In outline: as §2
The test system of experiment [17] is Staphylococcus aureus. Nature of the experiment: Bactericidal activity against Staphylococcus aureus ATCC 29213. Format: functional. Particulars: read-out: MBC99.9. In outline:
as §2

The test system of experiment [18] is Staphylococcus aureus. Nature of the experiment: Bactericidal activity against methicillin-resistant Staphylococcus aureus ATCC 43300. It is filed as functional. Particulars: read-out: MBC99.9. In a few lines: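 MBC taken at the end of the MIC test: 50 μL from each well without visible growth plated on tryptic soy agar. MBC = lowest concentration giving ≥99.9% reduction in viable cells relative to the initial inoculum. Three independent experiments, one replicate each.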

The subject of experiment [19] is Escherichia coli. Nature of the experiment: Antibacterial activity against Escherichia coli ATCC 25922 after 18 to 20 hrs in presence of 95% serum by broth microdilution method. Format: functional. In a few lines: (§3)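 Same microdilution with human serum as medium: compound 2-fold diluted in 100% serum, mixed 1:1 with 90% serum holding ~1.5 × 10^5 CFU/mL, giving 95% serum and final 0.5–64 μg/mL. MIC read as no visible growth after incubation as for the broth test.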

The test system of experiment [20] is Staphylococcus aureus. As to the kind of experiment: Antibacterial activity against Staphylococcus aureus ATCC 29213 after 18 to 20 hrs in presence of 95% serum by broth microdilution method. Format: functional. In outline: as §3

Converted amounts (≈) assume the structure as drawn. Non-standard residues stand in square brackets, D forms with d. Residues, ends and D or L forms follow the SMILES beside them. *: point of attachment. Decanoyl = CCCCCCCCCC(=O)*; Heptanoyl = CCCCCCC(=O)*; Octanoyl = CCCCCCCC(=O)*; Dab = NCC[C@H](N)C(=O)O; Cbz = O=C(OCc1ccccc1)*; Hexanoyl = CCCCCC(=O)*

As for `CCCCCCCC(=O)N[C@@H](CCN)C(=O)N[C@@H](CCN)C(=O)N[C@@H](CCN)C(=O)N[C@H](Cc1ccccc1)C(=O)N[C@@H](CC(C)C)C(=O)N[C@@H](CCN)C(=O)N[C@@H](C(=O)N[C@@H](CC(C)C)C(=O)N[C@@H](CCN)C(N)=O)C(C)C` (Octanoyl-[Dab][Dab][Dab][dF]L[Dab][dV]L[Dab]-NH2), the MIC (as a rule, the smallest concentration in the dilution series that meets the test's criterion for growth inhibition) with Acinetobacter baumannii [1] is > 32 µg/mL; against Escherichia coli [2] it was > 32 µg/mL; against Klebsiella pneumoniae [3] it was > 32 µg/mL; in the experiment on Pseudomonas aeruginosa [4], 16 to 32 µg/mL (≈ 14.3 to 28.7 µM); in the experiment with Enterococcus faecium [5], > 32 µg/mL; against Staphylococcus aureus [6], ≥ 32 µg/mL. For the same compound, the minimal inhibitory concentration (MIC) against Staphylococcus aureus [7] was > 32 µg/mL; in the experiment with Acinetobacter baumannii [8], 0.0312 to 0.0625 µg/mL; in the experiment with Klebsiella pneumoniae [10], 0.0625 to 0.125 µg/mL. Also, the “fold change (FC)” value is on record as 256 - 512 with Acinetobacter baumannii [9] and 256 with Klebsiella pneumoniae [11].

`CC[C@H](C)[C@H](NC(=O)[C@H](CCN)NC(=O)OCc1ccccc1)C(=O)N[C@@H](CCN)C(=O)N[C@H](Cc1ccccc1)C(=O)N[C@@H](CC(C)C)C(=O)N[C@@H](CCN)C(=O)N[C@@H](C(=O)N[C@@H](CC(C)C)C(=O)N[C@@H](CO)C(N)=O)C(C)C` (Cbz-[Dab]I[Dab][dF]L[Dab][dV]LS-NH2): the MIC in the experiment with Acinetobacter baumannii [1] is 16 µg/mL (≈ 14.2 µM); against Escherichia coli [2], 8 to 16 µg/mL (≈ 7.11 to 14.2 µM); against Klebsiella pneumoniae [3] it was > 32 µg/mL; in the experiment on Pseudomonas aeruginosa [4], 16 µg/mL (≈ 14.2 µM); against Enterococcus faecium [5], > 32 µg/mL; with Staphylococcus aureus [6] it was > 32 µg/mL. Further, the results for the minimum inhibitory concentration (MIC) in the experiment on Staphylococcus aureus [7], with Acinetobacter baumannii [8] and with Klebsiella pneumoniae [10] were > 32 µg/mL, 0.0019 to 0.0039 µg/mL and 0.0039 µg/mL, respectively. For the same compound, the “fold change (FC)” value with Acinetobacter baumannii [9] is given as “>=8192”; in the experiment with Klebsiella pneumoniae [11], 4096 - 8192.

Consider `CCCCCCC(=O)N[C@@H](CCN)C(=O)N[C@H](C(=O)N[C@@H](CCN)C(=O)N[C@H](Cc1ccccc1)C(=O)N[C@@H](CC(C)C)C(=O)N[C@@H](CCN)C(=O)N[C@H](CC(C)C)C(=O)N[C@@H](CC(C)C)C(=O)N[C@@H](CO)C(N)=O)[C@@H](C)CC` (Heptanoyl-[Dab]I[Dab][dF]L[Dab][dL]LS-NH2), for which the minimum inhibitory concentration (MIC) was 8 to 16 µg/mL (≈ 7.17 to 14.3 µM) against Acinetobacter baumannii [1]; 1 to 4 µg/mL (≈ 0.896 to 3.58 µM) with Escherichia coli [2]; 4 µg/mL (≈ 3.58 µM) in the experiment on Klebsiella pneumoniae [3]; 2 to 4 µg/mL (≈ 1.79 to 3.58 µM) against Pseudomonas aeruginosa [4]; 8 to 16 µg/mL (≈ 7.17 to 14.3 µM) with Enterococcus faecium [5]; 16 to 32 µg/mL (≈ 14.3 to 28.7 µM) in the experiment with Staphylococcus aureus [6]. For the same compound, the MIC against Staphylococcus aureus [7] was found to be 16 µg/mL (≈ 14.3 µM); in the experiment with Escherichia coli [19] it was 16 µg/mL; with Staphylococcus aureus [20] it was 32 µg/mL. The MBC in the experiment with Acinetobacter baumannii [12] was 16 µg/mL (≈ 14.3 µM); in the experiment with Escherichia coli [13], 16 µg/mL (≈ 14.3 µM); in the experiment with Klebsiella pneumoniae [14], 8 µg/mL (≈ 7.17 µM); with Pseudomonas aeruginosa [15] it was 8 to 16 µg/mL (≈ 7.17 to 14.3 µM); with Enterococcus faecium [16], 16 µg/mL (≈ 14.3 µM); with Staphylococcus aureus [17], 16 to 32 µg/mL (≈ 14.3 to 28.7 µM). Moreover, the MBC with Staphylococcus aureus [18] fell in the range of 16 to 32 µg/mL (≈ 14.3 to 28.7 µM).

With `CCCCCC(=O)N[C@@H](CCN)C(=O)N[C@H](C(=O)N[C@@H](CCN)C(=O)N[C@H](Cc1ccccc1)C(=O)N[C@@H](CC(C)C)C(=O)N[C@@H](CCN)C(=O)N[C@@H](C(=O)N[C@@H](CC(C)C)C(=O)N[C@@H](CO)C(N)=O)C(C)C)[C@@H](C)CC` (Hexanoyl-[Dab]I[Dab][dF]L[Dab][dV]LS-NH2), the MIC with Acinetobacter baumannii [1] was > 32 µg/mL; in the experiment on Escherichia coli [2], 8 to 16 µg/mL (≈ 7.35 to 14.7 µM); in the experiment on Klebsiella pneumoniae [3], ≥ 32 µg/mL; in the experiment on Pseudomonas aeruginosa [4], 8 to 16 µg/mL (≈ 7.35 to 14.7 µM); against Enterococcus faecium [5] it was > 32 µg/mL; in the experiment with Staphylococcus aureus [6], > 32 µg/mL. Also, the values for the MIC in the experiment on Staphylococcus aureus [7], with Acinetobacter baumannii [8] and in the experiment with Klebsiella pneumoniae [10] were > 32 µg/mL, 0.0078 to 0.0156 µg/mL and 0.0039 µg/mL, respectively. Also, the “fold change (FC)” value with Acinetobacter baumannii [9] is listed as 4096 - 8192; in the experiment on Klebsiella pneumoniae [11], 8192.

On to `CCCCCCCCCC(=O)N[C@@H](CCN)C(=O)N[C@H](C(=O)N[C@H](C(=O)N[C@H](CC(C)C)C(=O)N[C@@H](CC(C)C)C(=O)N[C@@H](CCN)C(=O)N[C@@H](C(=O)N[C@@H](CC(C)C)C(=O)N[C@@H](CO)C(N)=O)C(C)C)[C@@H](C)O)[C@@H](C)CC` (Decanoyl-[Dab]IT[dL]L[Dab][dV]LS-NH2), for which the minimal inhibitory concentration (MIC) against Acinetobacter baumannii [1] was > 32 µg/mL; in the experiment with Escherichia coli [2], > 32 µg/mL; with Klebsiella pneumoniae [3], > 32 µg/mL; in the experiment on Pseudomonas aeruginosa [4], > 32 µg/mL; in the experiment on Enterococcus faecium [5] it was ≥ 32 µg/mL; in the experiment on Staphylococcus aureus [6], > 32 µg/mL. For the same compound, the MIC is > 32 µg/mL in the experiment on Staphylococcus aureus [7], > 0.125 µg/mL in the experiment with Acinetobacter baumannii [8] and > 0.125 µg/mL in the experiment on Klebsiella pneumoniae [10]. Moreover, the entries for the “fold change (FC)” value in the experiment on Acinetobacter baumannii [9] and in the experiment on Klebsiella pneumoniae [11] were <128 and <8, respectively.

The record behind these values is ChEMBL document CHEMBL4052819 (2017).
